Experimental data from PMC4347663 (Journal of medicinal chemistry, 2013).
Where a name gives a salt, the structure may show the parent alone.

Legend:
[1] = target: T1, REV-ERBα (Homo sapiens, UniProt P20393); test: REV-ERBα NCOR FRET assay; format: biochemical; conditions: purified REV-ERBα protein, in vitro
T1 sequence (P20393 1-614): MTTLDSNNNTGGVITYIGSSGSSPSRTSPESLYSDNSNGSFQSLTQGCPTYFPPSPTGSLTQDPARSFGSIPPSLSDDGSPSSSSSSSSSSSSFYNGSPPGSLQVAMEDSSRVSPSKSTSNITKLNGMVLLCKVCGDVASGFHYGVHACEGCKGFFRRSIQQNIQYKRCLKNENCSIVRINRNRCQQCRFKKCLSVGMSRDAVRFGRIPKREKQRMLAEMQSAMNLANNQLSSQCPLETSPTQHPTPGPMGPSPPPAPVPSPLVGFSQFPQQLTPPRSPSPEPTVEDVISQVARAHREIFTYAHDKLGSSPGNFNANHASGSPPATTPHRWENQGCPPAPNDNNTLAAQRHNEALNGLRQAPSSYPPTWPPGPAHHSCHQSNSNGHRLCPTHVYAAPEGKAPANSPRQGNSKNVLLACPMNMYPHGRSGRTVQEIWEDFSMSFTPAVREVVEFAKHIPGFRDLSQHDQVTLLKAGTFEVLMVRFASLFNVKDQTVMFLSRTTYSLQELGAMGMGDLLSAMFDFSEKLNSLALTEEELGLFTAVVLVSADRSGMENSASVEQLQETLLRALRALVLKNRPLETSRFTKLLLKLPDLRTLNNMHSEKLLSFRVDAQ

[2] = system: IL-6; test: LPS-stimulated IL-6 expression in THP-1 cells; format: cell-based, human; conditions: six hours; for IL-6 transcript expression: 10 μM compound, LPS 10 μg/mL; for IL-6 secretion / expression: 1 μM compound, LPS 10 mcg/mL
How it was run: (§1)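 THP-1 cells kept at 3×105 to 8×10^5 cells/mL in RPMI1640 with 10% FBS. Cells were stimulated with LPS 10 μg/mL alongside DMSO or test compound at 10 μM, or at 1 μM in triplicate. After 6 h, cells were lysed and RNA was analysed by RT-qPCR with TATA box binding protein as housekeeping gene. Groups were compared by one-way ANOVA with Dunnett's post-hoc test.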

[3] = system: ABCA1; test: ABCA1 expression in THP-1 cells; format: cell-based, human; conditions: six hours; for ABCA1 transcript expression: 10 μM compound, LPS 10 μg/mL; for ABCA1 levels: 1 μM compound, LPS 10 mcg/mL
How it was run: as §1

[4] = system: BMAL1 expression (Bmal-promoter luciferase) in U2OS cells; test: BMAL reporter gene assay in synchronized U2OS cells; format: cell-based, human; conditions: for BMAL1 Phase Delay: delay of peak of second cycle, 20 μM treated cells relative to DMSO treated cells; for inhibition at 20 µM: Homo sapiens, U2OS, 40 h, read-out: BMAL1 Supp.
[5] = target: T2, LXRα (Homo sapiens, UniProt Q13133); test: LXRα radio ligand displacement binding; conditions: for LXRα Fold Sel.: selectivity for REV-ERBα over LXRα
T2 sequence (Q13133 1-447): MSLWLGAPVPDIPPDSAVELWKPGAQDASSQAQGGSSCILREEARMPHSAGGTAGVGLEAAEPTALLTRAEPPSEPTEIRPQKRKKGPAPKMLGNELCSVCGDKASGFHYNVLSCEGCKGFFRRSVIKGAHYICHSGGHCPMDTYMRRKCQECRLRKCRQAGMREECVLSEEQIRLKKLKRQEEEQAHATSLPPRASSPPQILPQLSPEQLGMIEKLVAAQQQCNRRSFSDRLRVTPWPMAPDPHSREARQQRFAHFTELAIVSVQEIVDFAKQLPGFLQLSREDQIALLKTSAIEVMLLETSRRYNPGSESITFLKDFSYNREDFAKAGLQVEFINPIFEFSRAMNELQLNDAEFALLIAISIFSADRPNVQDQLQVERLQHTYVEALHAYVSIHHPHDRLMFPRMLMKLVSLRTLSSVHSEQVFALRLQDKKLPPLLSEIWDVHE

[6] = IV and oral DMPK cassette dose experiment; format: in vivo, C57Bl/6 mice; conditions: for AUC(0-t) / Vd / clearance / half-life / Cmax / Tmax / bioavailability: male, C57Bl/6, mouse, plasma, 1 mg/kg; for bioavailability: F

Structure (SMILES) | AUC(0-t) ([6]; iv) | Vd ([6]; iv) | clearance ([6]; iv) | half-life ([6]; iv) | AUC(0-t) ([6]; po) | Cmax ([6]; po) | Tmax ([6]; po) | bioavailability ([6]; po, 1 mg/Kg cassette, mice) | LXRα Fold Sel. [5] | recruitment of NCOR peptide fragment to REV-ERBα (in words) [1] | BMAL1 Phase Delay [4] | IL-6 secretion / expression [2] | ABCA1 levels [3] | other results
CC(C)(C)OC(=O)CN(Cc1ccc(Cl)cc1)Cc1ccc([N+](=O)[O-])s1 [Compound 1, reference compound] | – | – | – | – | – | – | – | – | – | induced recruitment of co-factor NCOR peptide fragment | 0 h | – | – | IL-6 transcript expression [2]: significantly repressed IL-6; ABCA1 transcript expression [3]: increased ABCA1 transcript expression
CCCCCNC(=O)N1CCC(CN(Cc2ccc(Cl)cc2)Cc2ccc([N+](=O)[O-])s2)C1 (stereo not drawn) [Compound 2, reference compound] | – | – | – | – | – | – | – | – | – | neither compounds 2 or 3 increased recruitment of the NCOR peptide fragment | – | – | – | IL-6 transcript expression [2]: significantly repressed IL-6; IC50 [5]: 6.3 µM; ABCA1 transcript expression [3]: increased ABCA1 transcript expression; inhibition at 20 µM [4]: 20%
CCOC(=O)N1CCC(CN(Cc2ccc(Cl)cc2)Cc2ccc([N+](=O)[O-])s2)C1 (stereo not drawn) [Compound 3, reference compound] | 365 ng·h/mL | 1.6 L/kg | 45 mL/min/kg | 33 min | 7.93 ng·h/mL | 7.41 ng/mL | 30 min | 2.2% | – | neither compounds 2 or 3 increased recruitment of the NCOR peptide fragment | – | – | – | inhibition at 20 µM [4]: 14%
Cc1cc(Cl)ccc1CN(Cc1ccc(Cl)cc1)Cc1ccc([N+](=O)[O-])s1 [Compound 4, N-(4-chloro-2-methylbenzyl)-N-(4-chlorobenzyl)-1-(5-nitrothiophen-2-yl)methanamine hydrochloride salt] | 2540 ng·h/mL | 0.3 L/kg | 6.67 mL/min/kg | 99 min | 594 ng·h/mL | 180 ng/mL | 120 min | – | 1,259 fold | – | 0 h | significant reduction of IL-6 secretion | no measurable effect on ABCA1 levels | F ([6]; Oral, 1 mg/Kg cassette, mice): 23.4%; half-life [6]: 120 min; effect on BMAL oscillation curve ([4]; synchronized U2OS cells): suppression and shift of the BMAL oscillation curve in a dose-dependent manner
O=[N+]([O-])c1ccc(CN(Cc2ccc(Cl)cc2)Cc2ccccc2F)s1 [Compound 6, N-(4-Chlorobenzyl)-N-(2-fluorobenzyl)-1-(5-nitrothiophen-2-yl)methanamine hydrochloride salt] | – | – | – | – | – | – | – | – | – | – | 0 h | – | – | –
Clc1ccc(CN(Cc2cccnc2)Cc2ncc[nH]2)cc1 [Compound 21, N-((1H-Imidazol-2-yl)methyl)-N-(4-chlorobenzyl)-1-(pyridin-3-yl)methanamine] | – | – | – | – | – | – | – | – | – | complete loss of activity | – | – | – | –
N#Cc1ccc(CN(Cc2cccnc2)Cc2cc(F)ccc2F)s1 [Compound 25, 5-(((2,5-Difluorobenzyl)(pyridin-3-ylmethyl)amino)methyl)thiophene-2-carbonitrile] | – | – | – | – | – | – | – | – | – | – | 0 h | – | – | –
C=CC1=C(C)c2cc3[n-]c(cc4[n-]c(cc5nc(cc1n2)C(C)=C5C=C)c(C)c4CCC(=O)O)c(CCC(=O)O)c3C.[Fe+2] [heme, reference compound] | – | – | – | – | – | – | – | – | – | – | – | – | – | BMAL-luciferase suppression ([4]; in-house U2OS reporter assay, single endpoint comparison): > 50%

Second part, led by results:

AUC(0-t) ([6]; iv) | Vd ([6]; iv) | clearance ([6]; iv) | half-life ([6]; iv) | AUC(0-t) ([6]; po) | Cmax ([6]; po) | Tmax ([6]; po) | bioavailability ([6]; po, 1 mg/Kg cassette, mice) | LXRα Fold Sel. [5] | Structure (SMILES) | recruitment of NCOR peptide fragment to REV-ERBα (in words) [1] | BMAL1 Phase Delay [4] | IL-6 secretion / expression [2] | ABCA1 levels [3] | other results
354 ng·h/mL | 1.5 L/kg | 46.7 mL/min/kg | 44.4 min | 8.39 ng·h/mL | 8.98 ng/mL | 15 min | 2.4% | > 250 fold | O=[N+]([O-])c1ccc(CN(Cc2ccc(F)cc2)Cc2cccnc2)s1 [Compound 10, N-(4-Fluorobenzyl)-1-(5-nitrothiophen-2-yl)-N-(pyridin-3-ylmethyl)methanamine hydrochloride salt] | – | 0 h | significant reduction of IL-6 secretion | no measurable effect on ABCA1 levels | –
361 ng·h/mL | 1.8 L/kg | 46.7 mL/min/kg | 76.2 min | 10.2 ng·h/mL | 9.14 ng/mL | 15 min | 3.5% | 100 fold | N#Cc1ccc(CN(Cc2ccc(Cl)cc2)Cc2cccnc2)s1 [Compound 16, 5-(((4-Chloro-benzyl)(pyridin-3-ylmethyl)amino)methyl)thiophene-2-carbonitrile hydrochloride salt] | – | 0 h | significant reduction of IL-6 secretion | no measurable effect on ABCA1 levels | –
– | – | – | – | – | – | – | – | <1 fold | Clc1ccc(CN(Cc2cccnc2)Cc2nccs2)cc1 [Compound 20, N-(4-Chlorobenzyl)-1-(pyridin-3-yl)-N-(thiazol-2-ylmethyl)methanamine] | complete loss of activity | – | – | – | –
375 ng·h/mL | 1.4 L/kg | 43.3 mL/min/kg | 44.4 min | 9.39 ng·h/mL | 9.94 ng/mL | 15 min | 3% | – | N#Cc1ccc(CN(Cc2cccnc2)Cc2ccc(F)c(F)c2)s1 [Compound 23, 5-(((3,4-Difluorobenzyl)(pyridin-3-ylmethyl)amino)methyl)thiophene-2-carbonitrile] | – | – | significant reduction of IL-6 secretion | no measurable effect on ABCA1 levels | –
– | – | – | – | – | – | – | – | <1 fold | N#Cc1ccc(CN(Cc2cccnc2)Cc2ccccc2F)s1 [Compound 26, 5-(((2-Fluorobenzyl)(pyridin-3-ylmethyl)amino)methyl)thiophene-2-carbonitrile] | – | 0 h | – | – | –
